Sampled rows, rich in hits. Any-hit rate of the full collection: about 1.7%.
IDE cell inh = human IDE inhibitors in live cells, primary screen, fluorescence polarization, HEK cells, FAbetaB substrate; inhibition, % at 5.59 µM; actives 0.41% (n = 320,000); FAbetaB cleavage; Insulin-degrading enzyme (Homo sapiens), P14735;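 active = percent inhibition above the average of all tested compounds plus 3 SD, set per screening campaign, cut at about 16% in these data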;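 note: IDE supplied by intact live HEK cells; FP after avidin binding of uncleaved biotin substrate so inhibition keeps polarization high; 0% = DMSO wells and 100% = 60 µM reference IDE inhibitor Ii1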
CSN deneddyl inh = inhibitors of CSN-mediated cullin deneddylation, primary screen, biochemical, fluorescence polarization, uHTS | Purified CSN, SCF-Nedd8-OG deneddylation | COP9 signalosome complex subunit 5 (Homo sapiens), Q92905 | actives 0.38% (n = 360,000) | AID 651999, 2013 | inhibition, % at 12.5 µM;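 active = pattern-corrected inhibition above about 35%, with an unprinted fluorescence ratio check between 0.5 and 1.5, limit read from the data, passing the limit was not always enough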;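 note: 0% = enzyme with substrate and 100% = substrate without enzyme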
Target sequence (Q92905 whole entry, looked up, one chain of several): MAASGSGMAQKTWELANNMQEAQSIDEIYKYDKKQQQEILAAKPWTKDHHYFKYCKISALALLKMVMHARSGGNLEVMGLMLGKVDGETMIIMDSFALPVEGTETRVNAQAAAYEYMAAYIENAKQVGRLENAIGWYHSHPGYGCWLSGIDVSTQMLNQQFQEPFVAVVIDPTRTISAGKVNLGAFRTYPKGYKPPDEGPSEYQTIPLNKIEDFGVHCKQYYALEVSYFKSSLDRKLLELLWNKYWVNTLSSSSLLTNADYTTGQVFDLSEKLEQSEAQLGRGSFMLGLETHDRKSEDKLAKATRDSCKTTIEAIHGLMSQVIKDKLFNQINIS
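Assay system: HEK293T-derived human Csn5 enzyme; quantity: 0.24 nM enzyme; medium: Tris/NaCl/DTT buffer, pH 7.5; also added: substrate SCFSkp2-Nedd8OG, 10 nM; doses: 12.5 µM compound; schedule: 90 min reaction at room temperature; signal: FP; read-out: % inhibition of substrate cleavage by Csn5; benchmarks: substrate-only high control, full reaction low control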
TPT1 inhibitor = Candida albicans TPT1 enzyme inhibitors, primary screen, biochemical, fluorescence polarization. tRNA 2'-phosphotransferase TPT1 (Candida albicans SC5314). recombinant caTPT1, FP RNA substrate dephosphorylation. inhibition, % at 5 µM. actives 0.81% (n = 300,000);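 active = inhibition above the mean of all tested compounds plus 3 SD, set per screening campaign, cut at about 24% in these data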;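 note: plate controls were DMSO alone for no effect and ferristatin control at 100 nM for full effect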
Rpn11 block = Rpn11 (PSMD14) deubiquitinase inhibitors, primary screen, biochemical, fluorescence polarization, uHTS; 26S proteasome non-ATPase regulatory subunit 14 (Homo sapiens), O00487; human 26S proteasome, Ub4-pepOG fluorescence polarization; 20S core pre-blocked with epoxomicin; inhibition, % at 20 µM; actives 0.59% (n = 360,000);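 active = inhibition at 20 µM, scaled to each plate's controls, above about 33%, limit read from the data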
Target sequence (O00487 whole entry, looked up): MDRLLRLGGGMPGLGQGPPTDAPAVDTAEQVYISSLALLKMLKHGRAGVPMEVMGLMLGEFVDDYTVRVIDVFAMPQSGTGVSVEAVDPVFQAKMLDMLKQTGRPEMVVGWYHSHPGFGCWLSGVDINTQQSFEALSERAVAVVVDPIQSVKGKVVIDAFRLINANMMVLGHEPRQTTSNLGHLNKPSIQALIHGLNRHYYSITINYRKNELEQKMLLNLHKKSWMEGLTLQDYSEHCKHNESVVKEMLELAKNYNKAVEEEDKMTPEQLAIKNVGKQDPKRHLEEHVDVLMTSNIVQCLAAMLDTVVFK
HNF4A DNA FP = change in binding of human HNF4A to DNA, primary screen, biochemical, fluorescence polarization, FITC-DNA | 1 h | Hepatocyte nuclear factor 4-alpha (Homo sapiens), P41235 | actives 0.3% (n = 360,000) | activity change, % at 10 µM; in the data active = activity change above about 30%, passing the limit was not always enough
IDE cell activ = human IDE activators in live cells, primary screen, fluorescence polarization, HEK cells, FAbeta-B substrate; Insulin-degrading enzyme (Homo sapiens), P14735; FAbeta-B cleavage; 0% vehicle, 100% cell-free pure enzyme wells; activation, % at 5.96 µM; actives 0.073% (n = 340,000);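 active = activation above the mean of all tested compounds plus 3 SD, set per screening campaign, cut at about 17% in these data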
caTPT1 confirm = Candida albicans TPT1 inhibitors, confirmation, biochemical, fluorescence polarization, triplicate. shares compounds with TPT1 inhibitor. recombinant caTPT1, RNase T1 coupled. inhibition, % at 5 µM. actives 74% (n = 2,400). AID 2149, 2009;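 active = inhibition above the primary screen limit, the mean inhibition of all tested compounds plus 3 SD, cut at about 25% in these data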
RNase T1 inh = RNase T1 inhibitors, counter-screen for TPT1 inhibitor project, biochemical, fluorescence polarization; shares compounds with TPT1 inhibitor; RNase T1 cleavage, 1536-well; inhibition, % at 5 µM; actives 83% (n = 2,400);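 active = inhibition above the solvent-only control well mean plus 3 SD, limit set per screening run, cut at about 23% in these data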;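 note: plate controls were DMSO wells with enzyme for no effect and wells without RNase T1 for full effect; inhibitors block cleavage so intact labeled substrate keeps polarization high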
IDE inh confirm = human IDE inhibitors in live cells, confirmation, fluorescence polarization, HEK cells, FAbetaB substrate; shares compounds with IDE cell inh; FAbetaB cleavage; inhibition, % at 5.59 µM; actives 51% (n = 1,200);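 active = mean inhibition across triplicate wells above the cutoff set by the earlier primary insulin-degrading enzyme screen, cut at about 16% in these data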;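 note: 0% = DMSO wells and 100% = 60 µM reference IDE inhibitor Ii1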
HEK293 tox = cytotoxicity in HEK cells, cytotoxicity control for IDE inhibitor project, cell-based, luminescence. inhibition, % at 5.59 µM. actives 28% (n = 1,200). HEK293 cytotoxicity, ATP luminescence. shares compounds with IDE cell inh; in the data active = inhibition above about 22%;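 note: 0% = vehicle wells and 100% = reference cytotoxic drug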
Rpn11 confirm = Rpn11 (PSMD14) deubiquitinase inhibitors, confirmation, biochemical, fluorescence polarization, single concentration; purified human 26S proteasome, Ub4-pepOG fluorescence polarization; proteasome pretreated with epoxomicin; inhibition, % at 20 µM; actives 29% (n = 1,900); shares compounds with Rpn11 block
MMP-2 counter-1 = MMP-2 enzyme inhibition, confirmation, counter-screen for RPN11 inhibitor project, biochemical, fluorescence, single concentration; shares compounds with Rpn11 block; recombinant MMP-2, FRET peptide cleavage fluorescence; inhibition, % at 20 µM; actives 4% (n = 1,900); AID 602330, 2012;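 note: human MMP-2 activated beforehand with APMA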
Thrombin FP = bovine thrombin protease inhibition, confirmation, counter-screen for Rpn11 inhibitor project, biochemical, fluorescence polarization, single concentration | shares compounds with Rpn11 block | bovine thrombin cleavage of Ub4-pepOG | inhibition, % at 20 µM | actives 13% (n = 1,900) | AID 602333, 2012;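 active = mean inhibition at least 40% at 20 µM, or signal 3 deviations below plate average, so some actives read negative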;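 note: plate controls were thrombin with DMSO for no effect and buffer wells lacking thrombin for full effect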
CSN deneddyl val = Csn5 deneddylation inhibitors, confirmation, biochemical, fluorescence polarization, single concentration, SCF-Nedd8OG substrate; actives 62% (n = 540); AID 720654, 2013; Csn5 deneddylation of SCF-Nedd8OG, 90 min; shares compounds with CSN deneddyl inh; inhibition, % at 16.6 µM; in the data active = inhibition above about 50%;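 note: 0% = DMSO with enzyme and 100% = no enzyme wells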
MMP-2 counter-2 = MMP-2 protease inhibition counter-screen, confirmation, counter-screen for CSN deneddylation inhibitor project, biochemical, fluorescence, single concentration | recombinant MMP-2, FRET substrate fluorescence, 60 min | inhibition, % at 16.6 µM | shares compounds with CSN deneddyl inh | actives 33% (n = 540);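 active = corrected plate-normalized z-score of 5 or more, or -5 or less, or inhibition of 15% or more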;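 note: plate controls were DMSO wells with enzyme for no effect and buffer wells lacking MMP-2 for full effect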
Thrombin cntr = thrombin (bovine) inhibition, counter-screen for CSN hits; shares compounds with CSN deneddyl inh; bovine thrombin cleavage of Ub4-pepOG, fluorescence polarization; inhibition, % at 16.6 µM; actives 49% (n = 540); AID 720656;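 active = inhibition at or above a set limit, with a fluorescence interference ratio between 0.5 and a set maximum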
* hit, by the source's call; x = no result given; + = active, no number. Cut-off read from the data, not from the text of the source, unless noted: active = inhibition above about 40%; inactive = the rest.

SMILES	IDE cell inh	CSN deneddyl inh	TPT1 inhibitor	Rpn11 block	HNF4A DNA FP	IDE cell activ	caTPT1 confirm	RNase T1 inh	IDE inh confirm	HEK293 tox	CSN deneddyl val	MMP-2 counter-2	Thrombin cntr	others
Cc1ccc(C(=O)NNC(=O)c2ccc(S(=O)(=O)N3CCCCC3)cc2)cc1	-1	0	x	-2	5	2	x	x	x	x	x	x	x
CN(CC(=O)Nc1ccccc1Cl)C(=O)CSc1nncn1C	0	2	0	-8	1	3	x	x	x	x	x	x	x
N#C/C(=C/c1ccc(N2CCCCCC2)o1)c1ccc(Cl)cc1	0	78*	158*	x	110	-17	187*	172*	x	x	188*	-34*	58*
O=C1/C(=C/c2cccs2)SC(=S)N1NS(=O)(=O)c1ccccc1	0	33	3	4	-9	-2	x	x	x	x	x	x	x
COc1cc(/C=C2/C(=O)NN(c3ccc(Cl)cc3)C2=O)cc(Br)c1O	4	45*	67*	68*	-10	-5	112*	123*	x	x	-16	7	23*	Rpn11 confirm=193*;MMP-2 counter-1=36;Thrombin FP=79*
Nn1c(SCC(=O)NC2CCCCCC2)nnc1-c1ccco1	x	-4	x	0	-2	x	x	x	x	x	x	x	x
COc1cc(N2CCCC2)c(OC)cc1/C=C(/C#N)c1ccc(Br)cc1	5	60*	104*	x	113	-7	130*	147*	x	x	90*	-7	22*
CCCCCCN1C=CC=C/C1=C/C=C(C#N)C#N	29*	13	62*	46*	22	-39	80*	89*	36*	8	x	x	x	Rpn11 confirm=37;MMP-2 counter-1=15;Thrombin FP=52*
CCCN1C=CC(=CC=C(C#N)C#N)C=C1	39*	83*	144*	x	121	-32	165*	161*	47*	6	23	5	83*
CCN1/C(=C/c2ccc3cccc(C)c3[n+]2CC)Sc2ccccc21	53*	54*	60*	75*	107*	-63	66*	76*	x	x	23	-13	20
COCn1c(-c2ccc(OC)c(OC)c2)nc2ccccc21	12	3	-5	6	3	-5	x	x	x	x	x	x	x
Nc1[nH]c2cc([N+](=O)[O-])ccc2c1-c1ccccn1	11	64*	101*	x	91*	-12	102*	105*	x	x	49	-5	44*
O=C(COC(=O)c1cnccn1)Nc1ncc(Cl)cc1Cl	0	3	0	-6	-10	6	x	x	x	x	x	x	x
CCOc1cc(/C=C(/C#N)C(=O)Nc2ccc(O)cc2)cc(Br)c1O	38*	63*	+	x	54*	-58	171*	164*	75*	57*	14	-21	68*
COc1ccc2nc(-n3c(C)ccc3C)sc2c1	4	4	-1	1	4	-2	x	x	x	x	x	x	x
O=C(O)c1ccc(N/N=C/C=C/c2ccc([N+](=O)[O-])o2)cc1	50*	45*	44*	33	24	-47	63*	72*	73*	8	43	6	14
CCN(CC)Cc1c(O)ccc2c(=O)c(-c3ccc(Cl)cc3)coc12	-2	1	-1	-10	1	5	x	x	x	x	x	x	x
O=C(N/N=C/c1c(O)ccc2ccccc12)c1cccc(C(F)(F)F)c1	180*	69*	135*	x	92*	-132	149*	137*	137*	115*	63*	-25*	49*

Screening data (PubChem)
